Assay results: ChEMBL document CHEMBL4834419 (J Med Chem, 2021)

What was measured:
[1] = Metabolic stability in Sprague-Dawley rat liver microsomes assessed as compound degradation at 10 uM incubated for 60 min by HPLC analysis; format: ADME; conditions: 1 h
Summary of the method: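 Compound at 10 μM final in 0.1 M phosphate, pH 7.4, was preincubated 5 min at 37 °C with an NADPH-regenerating system. Sprague-Dawley rat liver microsomes were then added. Reactions were stopped with ice-cold methanol at 0, 15, 30 and 60 min and remaining compound quantified by HPLC against an external calibration. Controls: no NADPH, heat-inactivated microsomes. Three independent experiments.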

[2] = Half life in mouse at 10 mg/kg, po; format: ADME, organism-based; conditions: in vivo
Summary of the method: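 Mice, n = 3, received a single oral dose of 10 mg/kg in water with 1% hydroxypropyl methylcellulose/Tween 80 (99:1). Tail-vein blood was drawn at 30 and 60 min and tissue collected at 3 h. Compound was quantified by LC−MS and PK derived by noncompartmental analysis.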

[3] = molecular target: T1, Retinoic acid receptor RXR-alpha (Homo sapiens) (UniProt P19793); test: Agonist activity against human RXRalpha in human HEK293T cells co-expressing pFR/pRL-Luc assessed as receptor activation at 10 uM incubated for 14 to 16 hrs by hybrid reporter gene assay relative to bexarotene; format: cell-based; conditions: filed as agonist, time 14-16 hrs
T1 sequence (whole entry): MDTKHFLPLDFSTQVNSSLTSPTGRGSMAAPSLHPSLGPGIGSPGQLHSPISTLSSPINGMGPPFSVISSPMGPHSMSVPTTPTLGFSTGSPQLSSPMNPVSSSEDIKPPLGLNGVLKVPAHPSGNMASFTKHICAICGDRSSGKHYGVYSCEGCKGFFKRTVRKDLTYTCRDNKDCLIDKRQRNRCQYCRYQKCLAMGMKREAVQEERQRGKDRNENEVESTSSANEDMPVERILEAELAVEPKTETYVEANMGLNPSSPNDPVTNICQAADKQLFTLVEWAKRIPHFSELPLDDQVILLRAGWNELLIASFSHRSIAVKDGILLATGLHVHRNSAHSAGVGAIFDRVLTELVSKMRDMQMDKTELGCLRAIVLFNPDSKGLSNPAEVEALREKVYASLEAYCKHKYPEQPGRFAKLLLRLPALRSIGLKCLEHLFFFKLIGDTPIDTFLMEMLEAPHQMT
Summary of the method: (§1)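 Gal4 hybrid reporter assay in HEK293T cells, seeded 24 h before transfection (Lipofectamine LTX, Opti-MEM) with pFR-Luc, pRL-SV40 and pFA-CMV plasmid carrying the hinge region and LBD of the human receptor. After 5 h, compound added in 0.1% DMSO, with 0.1% DMSO alone as untreated control. Dual-Glo luciferase read after 14−16 h; firefly/renilla normalized; duplicates, ≥2 independent experiments.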

[4] = molecular target: T2, Oxysterols receptor LXR-beta (Homo sapiens) (UniProt P55055); test: Agonist activity against human LXRbeta in human HEK293T cells co-expressing pFR/pRL-Luc assessed as receptor activation at 10 uM incubated for 14 to 16 hrs by hybrid reporter gene assay relative to bexarotene; format: cell-based; conditions: filed as agonist, time 14-16 hrs; summary of the method: as §1
T2 sequence (whole entry): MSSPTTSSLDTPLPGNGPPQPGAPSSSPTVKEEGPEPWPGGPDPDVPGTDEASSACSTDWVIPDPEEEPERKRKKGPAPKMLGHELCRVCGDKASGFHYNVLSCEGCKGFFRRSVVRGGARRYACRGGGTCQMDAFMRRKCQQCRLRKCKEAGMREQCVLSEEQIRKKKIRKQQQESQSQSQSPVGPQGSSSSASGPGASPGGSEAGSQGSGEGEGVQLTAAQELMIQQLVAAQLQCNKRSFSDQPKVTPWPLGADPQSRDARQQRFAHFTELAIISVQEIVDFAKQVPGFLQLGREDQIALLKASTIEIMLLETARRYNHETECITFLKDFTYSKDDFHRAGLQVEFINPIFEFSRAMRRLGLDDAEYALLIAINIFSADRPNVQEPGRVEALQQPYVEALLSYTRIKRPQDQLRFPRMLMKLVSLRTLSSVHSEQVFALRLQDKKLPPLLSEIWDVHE

[5] = molecular target: T3, Retinoic acid receptor alpha (Homo sapiens) (UniProt P10276); test: Agonist activity against human RARalpha in human HEK293T cells co-expressing pFR/pRL-Luc assessed as receptor activation at 10 uM incubated for 14 to 16 hrs by hybrid reporter gene assay relative to bexarotene; format: cell-based; conditions: filed as agonist, time 14-16 hrs; summary of the method: as §1
T3 sequence (whole entry): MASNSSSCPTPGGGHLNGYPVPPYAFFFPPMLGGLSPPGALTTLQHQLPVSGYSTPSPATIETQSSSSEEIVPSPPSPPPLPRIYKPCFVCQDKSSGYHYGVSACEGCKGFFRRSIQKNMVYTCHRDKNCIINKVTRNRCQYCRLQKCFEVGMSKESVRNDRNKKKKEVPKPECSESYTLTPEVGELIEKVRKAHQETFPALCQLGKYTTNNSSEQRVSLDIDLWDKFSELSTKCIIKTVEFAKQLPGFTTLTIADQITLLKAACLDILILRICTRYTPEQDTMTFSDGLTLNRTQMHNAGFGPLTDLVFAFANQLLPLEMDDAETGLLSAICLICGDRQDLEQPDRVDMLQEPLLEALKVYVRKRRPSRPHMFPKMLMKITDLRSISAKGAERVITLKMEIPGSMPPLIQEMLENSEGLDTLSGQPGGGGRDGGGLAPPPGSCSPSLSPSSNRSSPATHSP

[6] = molecular target: T4, Retinoic acid receptor RXR-gamma (Homo sapiens) (UniProt P48443); test: Agonist activity against human RXRgamma in human HEK293T cells co-expressing pFR/pRL-Luc assessed as receptor activation at 10 uM incubated for 14 to 16 hrs by hybrid reporter gene assay relative to bexarotene; format: cell-based; conditions: filed as agonist, time 14-16 hrs; summary of the method: as §1
T4 sequence (whole entry): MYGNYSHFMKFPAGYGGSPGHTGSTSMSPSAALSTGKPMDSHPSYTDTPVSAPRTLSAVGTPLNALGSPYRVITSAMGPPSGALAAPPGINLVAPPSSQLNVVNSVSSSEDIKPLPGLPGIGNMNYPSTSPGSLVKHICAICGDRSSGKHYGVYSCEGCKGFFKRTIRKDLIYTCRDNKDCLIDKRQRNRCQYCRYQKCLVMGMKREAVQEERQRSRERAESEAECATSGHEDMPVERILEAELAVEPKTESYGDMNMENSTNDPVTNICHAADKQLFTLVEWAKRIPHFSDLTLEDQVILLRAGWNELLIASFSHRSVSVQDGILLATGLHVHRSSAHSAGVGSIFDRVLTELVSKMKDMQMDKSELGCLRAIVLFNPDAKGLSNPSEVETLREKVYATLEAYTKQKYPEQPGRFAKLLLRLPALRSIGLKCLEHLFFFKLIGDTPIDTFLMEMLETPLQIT

Stabilty [1]: Stable | half-life [2]: > 3 h | Activity [3]: 21% | Activity [4]: 2% | Activity [5]: 1% | Activity [6]: 27%
SMILES: O=C(O)CCCc1cc(-c2cc(Cl)cc(Cl)c2)n(-c2ccccc2)n1
